Assay results: ChEMBL document CHEMBL4689842, “EUbOPEN Chemogenomics Library wave 1” (2021)

System: U2OS
Test: Multiplex assay against U2OS
Type: toxicity, cell-based
Conditions: human
Outline: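 Hoechst33342, BioTracker Green Microtubule Cytoskeleton Dye, MitoTracker Red and Annexin V Alexa Fluor 680 were added to live cells at seeding, and imaging on a CQ1 microscope at 37°C and 5% CO2 followed compound addition. Gating by CellPathfinder machine learning separated cells into Hoechst high-intensity objects or normal cells, then normal cells into healthy, pyknosed or fragmented nuclei, then pyknosed cells into mitotic or apoptotic. Per cents of healthy-nucleus cells are reported for the tubulin, mitochondrial-mass and membrane-permeability phenotypes.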

[1] = 12 h, 1 µM, compound concentration 1 uM, replicate 1
[2] = 12 h, 1 µM, compound concentration 1 uM, replicate 2
[3] = 12 h, 10 µM, compound concentration 10 uM, replicate 1
[4] = 12 h, 10 µM, compound concentration 10 uM, replicate 2
[5] = 24 h, 1 µM, compound concentration 1 uM, replicate 1
[6] = 24 h, 1 µM, compound concentration 1 uM, replicate 2
[7] = 24 h, 10 µM, compound concentration 10 uM, replicate 1
[8] = 24 h, 10 µM, compound concentration 10 uM, replicate 2
[9] = 48 h, 1 µM, compound concentration 1 uM, replicate 1
[10] = 48 h, 1 µM, compound concentration 1 uM, replicate 2
[11] = 48 h, 10 µM, compound concentration 10 uM, replicate 1
[12] = 48 h, 10 µM, compound concentration 10 uM, replicate 2

SMILES: COc1ccccc1CN[C@H]1C2CCN(CC2)[C@H]1C(c1ccccc1)c1ccccc1 [CP-96345]
- Population Apoptotic (%) [1]: 22%
- Population Fragmented Nuclei (%) [1]: 14%
- Population Healthy Nuclei (%) [1]: 71%
- Population Hoechst High Intensity Objects (%) [1]: 11%
- Population Membrane Permeable-Phenotype (%) [1]: 8%
- Population Mitochondria Different-Phenotype (%) [1]: 20%
- Population Mitotic Cells (%) [1]: 77%
- Population Normal (%) [1]: 88%
- Population Pyknosed Nuclei (%) [1]: 14%
- Population Tubulin-Different-Phenotype (%) [1]: 16%
- Total Cell Count [1]: 136
- Population Apoptotic (%) [2]: 66%
- Population Fragmented Nuclei (%) [2]: 4%
- Population Healthy Nuclei (%) [2]: 92%
- Population Hoechst High Intensity Objects (%) [2]: 0%
- Population Membrane Permeable-Phenotype (%) [2]: 4%
- Population Mitochondria Different-Phenotype (%) [2]: 7%
- Population Mitotic Cells (%) [2]: 33%
- Population Normal (%) [2]: 100%
- Population Pyknosed Nuclei (%) [2]: 3%
- Population Tubulin-Different-Phenotype (%) [2]: 8%
- Total Cell Count [2]: 90
- Population Apoptotic (%) [3]: 51%
- Population Fragmented Nuclei (%) [3]: 10%
- Population Healthy Nuclei (%) [3]: 65%
- Population Hoechst High Intensity Objects (%) [3]: 6%
- Population Membrane Permeable-Phenotype (%) [3]: 7%
- Population Mitochondria Different-Phenotype (%) [3]: 87%
- Population Mitotic Cells (%) [3]: 48%
- Population Normal (%) [3]: 93%
- Population Pyknosed Nuclei (%) [3]: 24%
- Population Tubulin-Different-Phenotype (%) [3]: 84%
- Total Cell Count [3]: 127
- Population Apoptotic (%) [4]: 50%
- Population Fragmented Nuclei (%) [4]: 2%
- Population Healthy Nuclei (%) [4]: 86%
- Population Hoechst High Intensity Objects (%) [4]: 3%
- Population Membrane Permeable-Phenotype (%) [4]: 1%
- Population Mitochondria Different-Phenotype (%) [4]: 45%
- Population Mitotic Cells (%) [4]: 50%
- Population Normal (%) [4]: 96%
- Population Pyknosed Nuclei (%) [4]: 10%
- Population Tubulin-Different-Phenotype (%) [4]: 26%
- Total Cell Count [4]: 77
- Population Apoptotic (%) [5]: 45%
- Population Fragmented Nuclei (%) [5]: 12%
- Population Healthy Nuclei (%) [5]: 79%
- Population Hoechst High Intensity Objects (%) [5]: 7%
- Population Membrane Permeable-Phenotype (%) [5]: 6%
- Population Mitochondria Different-Phenotype (%) [5]: 13%
- Population Mitotic Cells (%) [5]: 54%
- Population Normal (%) [5]: 92%
- Population Pyknosed Nuclei (%) [5]: 7%
- Population Tubulin-Different-Phenotype (%) [5]: 7%
- Total Cell Count [5]: 154
- Population Apoptotic (%) [6]: 54%
- Population Fragmented Nuclei (%) [6]: 4%
- Population Healthy Nuclei (%) [6]: 85%
- Population Hoechst High Intensity Objects (%) [6]: 2%
- Population Membrane Permeable-Phenotype (%) [6]: 1%
- Population Mitochondria Different-Phenotype (%) [6]: 4%
- Population Mitotic Cells (%) [6]: 45%
- Population Normal (%) [6]: 97%
- Population Pyknosed Nuclei (%) [6]: 9%
- Population Tubulin-Different-Phenotype (%) [6]: 17%
- Total Cell Count [6]: 114
- Population Apoptotic (%) [7]: 75%
- Population Fragmented Nuclei (%) [7]: 18%
- Population Healthy Nuclei (%) [7]: 59%
- Population Hoechst High Intensity Objects (%) [7]: 8%
- Population Membrane Permeable-Phenotype (%) [7]: 6%
- Population Mitochondria Different-Phenotype (%) [7]: 90%
- Population Mitotic Cells (%) [7]: 25%
- Population Normal (%) [7]: 91%
- Population Pyknosed Nuclei (%) [7]: 22%
- Population Tubulin-Different-Phenotype (%) [7]: 69%
- Total Cell Count [7]: 157
- Population Apoptotic (%) [8]: 40%
- Population Fragmented Nuclei (%) [8]: 2%
- Population Healthy Nuclei (%) [8]: 81%
- Population Hoechst High Intensity Objects (%) [8]: 1%
- Population Membrane Permeable-Phenotype (%) [8]: 2%
- Population Mitochondria Different-Phenotype (%) [8]: 31%
- Population Mitotic Cells (%) [8]: 60%
- Population Normal (%) [8]: 98%
- Population Pyknosed Nuclei (%) [8]: 16%
- Population Tubulin-Different-Phenotype (%) [8]: 14%
- Total Cell Count [8]: 92
- Population Apoptotic (%) [9]: 80%
- Population Fragmented Nuclei (%) [9]: 7%
- Population Healthy Nuclei (%) [9]: 85%
- Population Hoechst High Intensity Objects (%) [9]: 3%
- Population Membrane Permeable-Phenotype (%) [9]: 2%
- Population Mitochondria Different-Phenotype (%) [9]: 9%
- Population Mitotic Cells (%) [9]: 20%
- Population Normal (%) [9]: 96%
- Population Pyknosed Nuclei (%) [9]: 6%
- Population Tubulin-Different-Phenotype (%) [9]: 5%
- Total Cell Count [9]: 227
- Population Apoptotic (%) [10]: 62%
- Population Fragmented Nuclei (%) [10]: 5%
- Population Healthy Nuclei (%) [10]: 89%
- Population Hoechst High Intensity Objects (%) [10]: 0%
- Population Membrane Permeable-Phenotype (%) [10]: 4%
- Population Mitochondria Different-Phenotype (%) [10]: 12%
- Population Mitotic Cells (%) [10]: 37%
- Population Normal (%) [10]: 99%
- Population Pyknosed Nuclei (%) [10]: 4%
- Population Tubulin-Different-Phenotype (%) [10]: 21%
- Total Cell Count [10]: 164
- Population Apoptotic (%) [11]: 74%
- Population Fragmented Nuclei (%) [11]: 17%
- Population Healthy Nuclei (%) [11]: 58%
- Population Hoechst High Intensity Objects (%) [11]: 4%
- Population Membrane Permeable-Phenotype (%) [11]: 11%
- Population Mitochondria Different-Phenotype (%) [11]: 78%
- Population Mitotic Cells (%) [11]: 25%
- Population Normal (%) [11]: 95%
- Population Pyknosed Nuclei (%) [11]: 23%
- Population Tubulin-Different-Phenotype (%) [11]: 55%
- Total Cell Count [11]: 194
- Population Apoptotic (%) [12]: 33%
- Population Fragmented Nuclei (%) [12]: 9%
- Population Healthy Nuclei (%) [12]: 80%
- Population Hoechst High Intensity Objects (%) [12]: 1%
- Population Membrane Permeable-Phenotype (%) [12]: 6%
- Population Mitochondria Different-Phenotype (%) [12]: 14%
- Population Mitotic Cells (%) [12]: 66%
- Population Normal (%) [12]: 98%
- Population Pyknosed Nuclei (%) [12]: 10%
- Population Tubulin-Different-Phenotype (%) [12]: 13%
- Total Cell Count [12]: 146

SMILES: CC(C)(C)NC[C@H](O)COc1nsnc1N1CCOCC1 [TIMOLOL]
- Population Apoptotic (%) [1]: 77%
- Population Fragmented Nuclei (%) [1]: 12%
- Population Healthy Nuclei (%) [1]: 80%
- Population Hoechst High Intensity Objects (%) [1]: 7%
- Population Membrane Permeable-Phenotype (%) [1]: 4%
- Population Mitochondria Different-Phenotype (%) [1]: 9%
- Population Mitotic Cells (%) [1]: 22%
- Population Pyknosed Nuclei (%) [1]: 7%
- Population Tubulin-Different-Phenotype (%) [1]: 8%
- Population Apoptotic (%) [2]: 100%
- Population Fragmented Nuclei (%) [2]: 5%
- Population Healthy Nuclei (%) [2]: 88%
- Population Hoechst High Intensity Objects (%) [2]: 8%
- Population Membrane Permeable-Phenotype (%) [2]: 8%
- Population Mitochondria Different-Phenotype (%) [2]: 11%
- Population Mitotic Cells (%) [2]: 0%
- Population Normal (%) [2]: 92%
- Population Pyknosed Nuclei (%) [2]: 5%
- Population Tubulin-Different-Phenotype (%) [2]: 18%
- Population Apoptotic (%) [3]: 30%
- Population Fragmented Nuclei (%) [3]: 8%
- Population Healthy Nuclei (%) [3]: 77%
- Population Hoechst High Intensity Objects (%) [3]: 6%
- Population Membrane Permeable-Phenotype (%) [3]: 6%
- Population Mitochondria Different-Phenotype (%) [3]: 8%
- Population Mitotic Cells (%) [3]: 69%
- Population Normal (%) [3]: 93%
- Population Pyknosed Nuclei (%) [3]: 14%
- Population Tubulin-Different-Phenotype (%) [3]: 8%
- Population Apoptotic (%) [4]: 33%
- Population Healthy Nuclei (%) [4]: 79%
- Population Hoechst High Intensity Objects (%) [4]: 3%
- Population Membrane Permeable-Phenotype (%) [4]: 4%
- Population Mitochondria Different-Phenotype (%) [4]: 7%
- Population Mitotic Cells (%) [4]: 66%
- Population Normal (%) [4]: 96%
- Population Pyknosed Nuclei (%) [4]: 11%
- Population Tubulin-Different-Phenotype (%) [4]: 4%
- Population Apoptotic (%) [5]: 63%
- Population Fragmented Nuclei (%) [5]: 10%
- Population Healthy Nuclei (%) [5]: 82%
- Population Hoechst High Intensity Objects (%) [5]: 4%
- Population Mitochondria Different-Phenotype (%) [5]: 7%
- Population Mitotic Cells (%) [5]: 36%
- Population Normal (%) [5]: 95%
- Population Tubulin-Different-Phenotype (%) [5]: 12%
- Population Apoptotic (%) [6]: 50%
- Population Fragmented Nuclei (%) [6]: 11%
- Population Healthy Nuclei (%) [6]: 81%
- Population Hoechst High Intensity Objects (%) [6]: 5%
- Population Membrane Permeable-Phenotype (%) [6]: 2%
- Population Mitochondria Different-Phenotype (%) [6]: 18%
- Population Mitotic Cells (%) [6]: 50%
- Population Normal (%) [6]: 94%
- Population Pyknosed Nuclei (%) [6]: 6%
- Population Tubulin-Different-Phenotype (%) [6]: 21%
- Population Apoptotic (%) [7]: 20%
- Population Fragmented Nuclei (%) [7]: 7%
- Population Healthy Nuclei (%) [7]: 85%
- Population Hoechst High Intensity Objects (%) [7]: 5%
- Population Membrane Permeable-Phenotype (%) [7]: 5%
- Population Mitochondria Different-Phenotype (%) [7]: 2%
- Population Mitotic Cells (%) [7]: 80%
- Population Normal (%) [7]: 94%
- Population Pyknosed Nuclei (%) [7]: 6%
- Population Tubulin-Different-Phenotype (%) [7]: 5%
- Population Apoptotic (%) [8]: 41%
- Population Healthy Nuclei (%) [8]: 81%
- Population Hoechst High Intensity Objects (%) [8]: 2%
- Population Membrane Permeable-Phenotype (%) [8]: 3%
- Population Mitochondria Different-Phenotype (%) [8]: 5%
- Population Mitotic Cells (%) [8]: 58%
- Population Normal (%) [8]: 97%
- Population Pyknosed Nuclei (%) [8]: 11%
- Population Tubulin-Different-Phenotype (%) [8]: 4%
- Population Apoptotic (%) [9]: 23%
- Population Membrane Permeable-Phenotype (%) [9]: 1%
- Population Mitochondria Different-Phenotype (%) [9]: 12%
- Population Mitotic Cells (%) [9]: 76%
- Population Tubulin-Different-Phenotype (%) [9]: 5%
- Population Apoptotic (%) [10]: 42%
- Population Fragmented Nuclei (%) [10]: 5%
- Population Healthy Nuclei (%) [10]: 88%
- Population Hoechst High Intensity Objects (%) [10]: 1%
- Population Membrane Permeable-Phenotype (%) [10]: 13%
- Population Mitochondria Different-Phenotype (%) [10]: 17%
- Population Mitotic Cells (%) [10]: 57%
- Population Normal (%) [10]: 98%
- Population Pyknosed Nuclei (%) [10]: 5%
- Population Tubulin-Different-Phenotype (%) [10]: 21%
- Population Apoptotic (%) [11]: 46%
- Population Fragmented Nuclei (%) [11]: 1%
- Population Healthy Nuclei (%) [11]: 93%
- Population Hoechst High Intensity Objects (%) [11]: 2%
- Population Membrane Permeable-Phenotype (%) [11]: 1%
- Population Mitochondria Different-Phenotype (%) [11]: 9%
- Population Mitotic Cells (%) [11]: 53%
- Population Normal (%) [11]: 97%
- Population Tubulin-Different-Phenotype (%) [11]: 6%
- Population Apoptotic (%) [12]: 27%
- Population Fragmented Nuclei (%) [12]: 3%
- Population Healthy Nuclei (%) [12]: 91%
- Population Hoechst High Intensity Objects (%) [12]: 1%
- Population Membrane Permeable-Phenotype (%) [12]: 4%
- Population Mitochondria Different-Phenotype (%) [12]: 10%
- Population Mitotic Cells (%) [12]: 72%
- Population Normal (%) [12]: 98%
- Population Pyknosed Nuclei (%) [12]: 4%
- Population Tubulin-Different-Phenotype (%) [12]: 13%
